Data reported in ChEMBL document CHEMBL3632575, “Structure-Activity Relationships of the Peptide Kappa Opioid Receptor Antagonist Zyklophin” (J Med Chem, 2015).
Active and inactive are the calls of the source. No cut-off for these calls is given here.

Experiments:
[1] = target: Kappa-type opioid receptor (Homo sapiens) (UniProt P41145); test: Agonist activity at kappa-opioid receptor (unknown origin) at 10 uM after 90 mins by [35S]GTPgammaS binding assay; type: functional
How it was run: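 KOR-containing membranes were incubated in duplicate with [35S]GTPγS (0.1–0.2 nM) and 10 µM peptide for 90 min at 22 °C in 50 mM HEPES, pH 7.4. Specific binding is total minus binding with 3 µM unlabeled GTPγS. Efficacy is expressed relative to the full agonist Dyn A(1-13)NH2, from at least two independent experiments.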

[2] = target: Kappa-type opioid receptor (Homo sapiens) (UniProt P41145); test: Antagonist activity at kappa-opioid receptor (unknown origin) assessed as inhibition of DynA(1-13)-induced [35S]-GTPgammaS binding after 90 mins; type: functional
How it was run: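 Antagonism was measured in a [35S]GTPγS (0.1–0.2 nM) binding assay on KOR membranes, run in duplicate for 90 min at 22 °C in 50 mM HEPES, pH 7.4, with Dyn A(1-13)NH2 as the stimulating agonist. Specific binding is total minus binding with 3 µM GTPγS. KB was derived by Schild analysis from shifts of the agonist concentration-response curve, averaged over 2–5 independent experiments, with 95% confidence intervals.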

[3] = target: Kappa-type opioid receptor (Rattus norvegicus, UniProt P34975); test: Displacement of [3H]diprenorphine from rat kappa-opioid receptor expressed in CHO cells after 90 mins by scintillation counter; type: cell-based
How it was run: (§1)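 Membranes from CHO cells stably expressing cloned rat KOR or MOR were incubated in triplicate with test peptide at 0.1 nM–10 µM for 90 min at 22 °C in 50 mM Tris, pH 7.4. […] Nonspecific binding was set with 10 µM unlabeled Dyn A(1-13)NH2 (KOR) or DAMGO (MOR). Ki is the mean ± S.E.M. of at least three independent experiments.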

[4] = organism: Rattus norvegicus; test: Selectivity ratio, ratio of Ki for rat mu-opioid receptor to Ki for rat kappa-opioid receptor
[5] = target: Mu-type opioid receptor (Rattus norvegicus, UniProt P33535); test: Displacement of [3H]DAMGO from rat mu-opioid receptor expressed in CHO cells after 90 mins by scintillation counter; type: cell-based; how it was run: as §1
[6] = target: Kappa-type opioid receptor (Rattus norvegicus) (UniProt P34975); test: Displacement of [3H]diprenorphine from rat kappa-opioid receptor expressed in CHO cells after 90 mins by scintillation counter relative to zyklophin; type: cell-based
[7] = Retention time of the compound by RP-HPLC; type: physicochemical
How it was run: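 Analytical RP-HPLC on a C18 column (5 µ, 300 Å, 4.6 × 50 mm). System 1: 5–50% acetonitrile in water, both with 0.1% TFA, over 45 min at 1 mL/min. System 2: 15–60% methanol/0.1% TFA over 45 min at 1.0 mL/min. System 3: 1–21% acetonitrile against aqueous 0.09 M TEAP, pH 2.5, over 40 min.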

Chain of Kappa-type opioid receptor (Homo sapiens) (P41145 whole entry): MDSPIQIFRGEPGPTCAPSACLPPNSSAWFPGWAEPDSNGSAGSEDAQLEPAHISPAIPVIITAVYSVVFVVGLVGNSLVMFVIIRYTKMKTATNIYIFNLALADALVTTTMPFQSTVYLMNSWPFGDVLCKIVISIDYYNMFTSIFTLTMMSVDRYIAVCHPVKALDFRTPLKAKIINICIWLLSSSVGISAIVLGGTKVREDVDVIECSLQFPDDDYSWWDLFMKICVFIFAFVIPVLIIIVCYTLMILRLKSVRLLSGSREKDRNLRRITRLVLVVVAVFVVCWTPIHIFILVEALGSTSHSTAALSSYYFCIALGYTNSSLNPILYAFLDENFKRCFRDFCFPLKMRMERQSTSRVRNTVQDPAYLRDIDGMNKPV
Chain of Mu-type opioid receptor (P33535 whole entry): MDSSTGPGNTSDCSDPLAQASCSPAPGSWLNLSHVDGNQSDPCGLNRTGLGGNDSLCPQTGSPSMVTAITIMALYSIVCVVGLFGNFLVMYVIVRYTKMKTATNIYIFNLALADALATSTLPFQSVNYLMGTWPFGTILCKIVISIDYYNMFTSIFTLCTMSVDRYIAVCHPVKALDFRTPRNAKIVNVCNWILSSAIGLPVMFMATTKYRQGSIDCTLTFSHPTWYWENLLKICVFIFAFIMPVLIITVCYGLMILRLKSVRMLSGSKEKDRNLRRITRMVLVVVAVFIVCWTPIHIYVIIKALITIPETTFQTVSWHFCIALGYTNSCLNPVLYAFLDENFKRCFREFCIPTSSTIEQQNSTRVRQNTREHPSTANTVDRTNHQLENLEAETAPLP
Chain of Kappa-type opioid receptor (Rattus norvegicus) (P34975 whole entry): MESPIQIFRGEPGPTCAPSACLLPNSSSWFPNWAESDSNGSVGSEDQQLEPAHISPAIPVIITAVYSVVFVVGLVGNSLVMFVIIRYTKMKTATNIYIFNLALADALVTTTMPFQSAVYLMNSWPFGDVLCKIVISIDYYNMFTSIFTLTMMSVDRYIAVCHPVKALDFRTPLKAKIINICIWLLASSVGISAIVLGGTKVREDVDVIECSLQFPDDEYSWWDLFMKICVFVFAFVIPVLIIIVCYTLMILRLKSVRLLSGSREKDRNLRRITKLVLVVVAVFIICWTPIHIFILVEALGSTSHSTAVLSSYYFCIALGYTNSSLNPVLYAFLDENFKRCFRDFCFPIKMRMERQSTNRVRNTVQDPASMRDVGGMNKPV
Chain of Kappa-type opioid receptor (P34975 whole entry): as above

Row | SMILES | Activity [1] | also measured
1 | N=C(N)NCCC[C@@H]1NC(=O)[C@H](CCCNC(=N)N)NC(=O)[C@H](NC(=O)[C@H](Cc2ccccc2)NC(=O)CNC(=O)CNC(=O)[C@H](Cc2ccc(O)cc2)NCCc2ccccc2)CC(=O)NC[C@@H](C(=O)N[C@@H](CCCNC(=N)N)C(=O)N2CCC[C@H]2C(=O)N[C@@H](CCCCN)C(N)=O)NC1=O | Active | –
2 | C[C@H](NC(=O)CNC(=O)CNC(=O)[C@H](Cc1ccc(O)cc1)NCc1ccccc1)C(=O)N[C@@H]1CC(=O)NC[C@@H](C(=O)N[C@@H](CCCNC(=N)N)C(=O)N2CCC[C@H]2C(=O)N[C@@H](CCCCN)C(N)=O)NC(=O)[C@H](CCCNC(=N)N)NC(=O)[C@H](CCCNC(=N)N)NC1=O | inactive | –
3 | N=C(N)NCCC[C@@H]1NC(=O)[C@H](CCCNC(=N)N)NC(=O)[C@H](NC(=O)[C@H](Cc2ccccc2)NC(=O)CNC(=O)CNC(=O)[C@H](Cc2ccc(O)cc2)NCc2ccccc2)CC(=O)NCCC[C@@H](C(=O)N[C@@H](CCCNC(=N)N)C(=O)N2CCC[C@H]2C(=O)N[C@@H](CCCCN)C(N)=O)NC1=O | Active | –
4 | C[C@@H]1NC(=O)[C@H](CCCNC(=N)N)NC(=O)[C@H](NC(=O)[C@H](Cc2ccccc2)NC(=O)CNC(=O)CNC(=O)[C@H](Cc2ccc(O)cc2)NCc2ccccc2)CC(=O)NCC(C(=O)N[C@@H](CCCNC(=N)N)C(=O)N2CCC[C@H]2C(=O)N[C@@H](CCCCN)C(N)=O)NC1=O (some centres undefined) | inactive | Activity [2]: inactive
5 | CC[C@H](C)[C@H](NC(=O)[C@H](CCCNC(=N)N)NC(=O)[C@H](CCCNC(=N)N)NC(=O)[C@@H](CC(N)=O)NC(=O)[C@H](Cc1ccccc1)NC(=O)CNC(=O)CNC(=O)[C@H](Cc1ccc(O)cc1)NCc1ccccc1)C(=O)N[C@@H](CCCNC(=N)N)C(=O)N1CCC[C@H]1C(=O)N[C@@H](CCCCN)C(N)=O | – | Ki [3]: 0.412 µM; Ratio Ki [4]: 6; Ki [5]: 2.44 µM; fold change (FC) [6]: 0.23
6 | CC1NC(=O)C[C@@H](NC(=O)[C@H](Cc2ccccc2)NC(=O)CNC(=O)CNC(=O)[C@H](Cc2ccc(O)cc2)NCc2ccccc2)C(=O)N[C@@H](CCCNC(=N)N)C(=O)N[C@@H](CCCNC(=N)N)C(=O)NC1C(=O)N[C@@H](CCCNC(=N)N)C(=O)N1CCC[C@H]1C(=O)N[C@@H](CCCCN)C(N)=O (some centres undefined) | Active | Ratio Ki [4]: 8
7 | N=C(N)NCCC[C@@H]1NC(=O)[C@H](CCCNC(=N)N)NC(=O)[C@H](NC(=O)[C@H](Cc2ccccc2)NC(=O)CNC(=O)CNC(=O)[C@H](Cc2ccc(O)cc2)NCC2CC2)CC(=O)NC[C@@H](C(=O)N[C@@H](CCCNC(=N)N)C(=O)N2CCC[C@H]2C(=O)N[C@@H](CCCCN)C(N)=O)NC1=O | Active | –
8 | N=C(N)NCCC[C@@H]1NC(=O)[C@H](CCCNC(=N)N)NC(=O)[C@H](NC(=O)[C@H](Cc2ccccc2)NC(=O)CNC(=O)CNC(=O)[C@@H](Cc2ccc(O)cc2)NCc2ccccc2)CC(=O)NC[C@@H](C(=O)N[C@@H](CCCNC(=N)N)C(=O)N2CCC[C@H]2C(=O)N[C@@H](CCCCN)C(N)=O)NC1=O | – | Retention_time [7]: 17.3 min
9 | C[C@H](NC(=O)[C@@H]1CNC(=O)C[C@@H](NC(=O)[C@H](Cc2ccccc2)NC(=O)CNC(=O)CNC(=O)[C@H](Cc2ccc(O)cc2)NCc2ccccc2)C(=O)N[C@@H](CCCNC(=N)N)C(=O)N[C@@H](CCCNC(=N)N)C(=O)N1)C(=O)N1CCC[C@H]1C(=O)N[C@@H](CCCCN)C(N)=O | inactive | –
10 | C[C@@H]1NC(=O)[C@H](NC(=O)[C@H](Cc2ccccc2)NC(=O)CNC(=O)CNC(=O)[C@H](Cc2ccc(O)cc2)NCc2ccccc2)CC(=O)NC[C@@H](C(=O)N[C@@H](CCCNC(=N)N)C(=O)N2CCC[C@H]2C(=O)N[C@@H](CCCCN)C(N)=O)NC(=O)[C@H](CCCNC(=N)N)NC1=O | inactive | –
11 | C=CCN[C@@H](Cc1ccc(O)cc1)C(=O)NCC(=O)NCC(=O)N[C@@H](Cc1ccccc1)C(=O)N[C@@H]1CC(=O)NC[C@@H](C(=O)N[C@@H](CCCNC(=N)N)C(=O)N2CCC[C@H]2C(=O)N[C@@H](CCCCN)C(N)=O)NC(=O)[C@H](CCCNC(=N)N)NC(=O)[C@H](CCCNC(=N)N)NC1=O | Active | –
12 | N=C(N)NCCC[C@@H]1NC(=O)[C@H](CCCNC(=N)N)NC(=O)[C@H](NC(=O)[C@H](Cc2ccccc2)NC(=O)CNC(=O)CNC(=O)[C@H](Cc2ccc(O)cc2)NC(=O)c2ccccc2)CC(=O)NC[C@@H](C(=O)N[C@@H](CCCNC(=N)N)C(=O)N2CCC[C@H]2C(=O)N[C@@H](CCCCN)C(N)=O)NC1=O | Active | –
13 | C[C@H](NCc1ccccc1)C(=O)NCC(=O)NCC(=O)N[C@@H](Cc1ccccc1)C(=O)N[C@@H]1CC(=O)NC[C@@H](C(=O)N[C@@H](CCCNC(=N)N)C(=O)N2CCC[C@H]2C(=O)N[C@@H](CCCCN)C(N)=O)NC(=O)[C@H](CCCNC(=N)N)NC(=O)[C@H](CCCNC(=N)N)NC1=O | inactive | –
14 | CN[C@@H](Cc1ccc(O)cc1)C(=O)NCC(=O)NCC(=O)N[C@@H](Cc1ccccc1)C(=O)N[C@@H]1CC(=O)NC[C@@H](C(=O)N[C@@H](CCCNC(=N)N)C(=O)N2CCC[C@H]2C(=O)N[C@@H](CCCCN)C(N)=O)NC(=O)[C@H](CCCNC(=N)N)NC(=O)[C@H](CCCNC(=N)N)NC1=O | Active | –
